Measurements: publication PMC3306481 (Clinical Cancer Research, 2012)
Read-outs that look alike come from different tables or passages of the source.

Legend:
[1] = for Maximum tolerated dose (MTD): 21-day cycles (DL 7)
[2] = studies conducted with veliparib; cited from earlier work
PARP = settings: 24 hours after a single 50 mg dose; phase 0 trial; cited from earlier work
[3] = tested on: refractory solid tumors and lymphoid malignancies; assay: Phase I trial: tumor response by RECIST 1.0; type: in vivo, human
[4] = tested on: poly(ADP-ribose) (PAR), a product of PARP; assay: PAR levels in tumor biopsies; type: in vivo, human; settings: all five patients with paired pre- and post-dose biopsies, after 7 or 21 days of treatment; with cyclophosphamide
[5] = high-dose veliparib, preclinical model; cited from earlier work
γH2AX = γH2AX levels in circulating tumor cells; type: in vivo, human; settings: day 2 of cycle 1; of nine patients with detectable CTCs; with cyclophosphamide
Procedure, shortened: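 During cycle 1, patients took the oral test compound once daily (20–60 mg) with daily oral alkylator (50 or 100 mg). Circulating tumour cells were scored for γH2AX positivity by a validated immunofluorescence assay run to standard operating procedures and compared with each patient's baseline.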

[6] = Veliparib plasma pharmacokinetics; type: in vivo, human
Procedure, shortened: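 The oral test compound was dosed once daily at 20–60 mg with oral alkylator 50 or 100 mg daily. Plasma was sampled pre-dose and 0.5, 1, 1.5, 2, 3, 4, 6, 8 and 24 h post-dose on cycle 1 day 1 and on the last dosing day (7, 14 or 21). Blood was spun at 1,000 × g and plasma held at -70°C. Levels were read by LC-MS validated to FDA guidelines. Days were compared by two-tailed paired exact Wilcoxon test, with P < 0.05 taken as significant.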

In the case of `O=P1(N(CCCl)CCCl)NCCCO1` (centres unmarked) [cyclophosphamide], the “Maximum tolerated dose (MTD)” value ([1]; cyclophosphamide daily with veliparib 60 mg daily) is reported as 50 mg.

In the case of `C[C@]1(c2nc3c(C(N)=O)cccc3[nH]2)CCCN1` [veliparib, Veliparib], the “Cardiac toxicity related to study drug” value [2] is given as “no indication of cardiac toxicity”, the “Inhibition of PARP activity in tumor biopsies” value (PARP) is given as “greater than 48%” and the “Total No. of cycles” value ([3]; partial response, patient 15, breast cancer, dose level 5, with cyclophosphamide) is given as 4 cycles. For the same compound, the “Patients with prolonged stable disease among patients with known BRCA mutations” value ([3]; thirteen patients with known BRCA mutations, with cyclophosphamide) was “three”, the “Patients with partial response” value ([3]; veliparib with metronomic cyclophosphamide, 35 patients enrolled, RECIST 1.0) was “Seven” and the “Tolerability of the study regimen” value ([1]; in vivo) was “well tolerated”. For the same compound, the “Maximum tolerated dose (MTD)” value ([1]; veliparib daily with cyclophosphamide 50 mg daily) was 60 mg, the “Decrease in PAR levels in tumor biopsies” value [4] was “greater than 80%” and the Seizures [5] was “caused seizures”. For the same compound, the “Patients with an increased percentage of γH2AX-positive CTCs” value (γH2AX) was “Seven”, the “Changes in PK parameters between baseline and day 7, 14, or 21” value ([6]; co-administered metronomic cyclophosphamide) was “No statistically significant changes” and the half-life ([6]; human, plasma, oral) was 5 ± 1.5 h. The “PK behavior of veliparib at DL 5 compared with other DLs” value ([6]; three patients on DL 5 (100 mg cyclophosphamide)) was “not different”.
